Assay results from ChEMBL document CHEMBL1153056, “Identification of MK-1925: a selective, orally active and brain-penetrable opioid receptor-like 1 (ORL1) antagonist” (Bioorg Med Chem Lett, 2009).

How the values were obtained:
[1] = biological target: T1, Nociceptin receptor (Homo sapiens, UniProt P41146); test: Displacement of [125I]Tyr14-NC/OFQ from ORL1 receptor
[2] = Distribution coefficient, log D at pH 7.4 by shake-flask method; assay type: physicochemical; conditions: octanol/water
[3] = system: Mus musculus; test: Plasma concentration in mouse at 3 mg/kg, po; assay type: ADME, organism-based; design: dose 3 mg/kg, route oral; conditions: in vivo
Method in brief: (§1)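 Mice dosed orally at 3, 10 or 30 mg/kg. Plasma and brain were sampled 60 min after dosing. Brain level is given as nmol/g brain, and the brain/plasma ratio was derived.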

[4] = system: Mus musculus; test: Plasma concentration in mouse at 10 mg/kg, po; assay type: ADME, organism-based; design: dose 10 mg/kg, route oral; conditions: in vivo; method in brief: as §1
[5] = system: Mus musculus; test: Plasma concentration in mouse at 30 mg/kg, po; assay type: ADME, organism-based; design: dose 30 mg/kg, route oral; conditions: in vivo; method in brief: as §1
[6] = system: Brain; test: Drug level in mouse brain assessed per gram of tissue at 3 mg/kg, po after 60 mins; assay type: ADME, organism-based; design: dose 3 mg/kg, route oral; conditions: in vivo, 1 h; method in brief: as §1
[7] = system: Brain; test: Drug level in mouse brain assessed per gram of tissue at 10 mg/kg, po after 60 mins; assay type: ADME, organism-based; design: dose 10 mg/kg, route oral; conditions: in vivo, 1 h; method in brief: as §1
[8] = system: Brain; test: Drug level in mouse brain assessed per gram of tissue at 30 mg/kg, po after 60 mins; assay type: ADME, organism-based; design: dose 30 mg/kg, route oral; conditions: in vivo, 1 h; method in brief: as §1
[9] = Ratio of drug level in brain to plasma in mouse at 3 mg/kg, po after 60 mins; assay type: ADME, organism-based; design: dose 3 mg/kg, route oral
Method in brief: (§2)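 Mice received single oral doses (3, 10 or 30 mg/kg). Plasma and brain levels were taken 60 min after dosing. Brain levels were expressed as nmol/g brain, and the b/p ratio was brain level over plasma level.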

[10] = Ratio of drug level in brain to plasma in mouse at 10 mg/kg, po after 60 mins; assay type: ADME, organism-based; design: dose 10 mg/kg, route oral; method in brief: as §2
[11] = Ratio of drug level in brain to plasma in mouse at 30 mg/kg, po after 60 mins; assay type: ADME, organism-based; design: dose 30 mg/kg, route oral; method in brief: as §2
[12] = Inhibition of choline transporter at 10 uM
[13] = Inhibition of choline transporter
[14] = system: Canis familiaris; test: Toxicity in anesthetized dog assessed as adverse effect up to 10 mg/kg; assay type: organism-based, Canis lupus familiaris; design: dose 10 mg/kg; conditions: in vivo
[15] = Cmax in anesthetized dog at 10 mg/kg; assay type: ADME, organism-based, Canis lupus familiaris; design: dose 10 mg/kg; conditions: in vivo
[16] = Cmax in dog at 3 mg/kg, po; assay type: ADME, organism-based, Canis lupus familiaris; design: dose 3 mg/kg, route oral; conditions: in vivo
Method in brief: (§3)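 PK run with a 3 mg/kg oral dose and a 1 mg/kg IV dose; values are the mean of n = 3 animals.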

[17] = Half life in dog at 3 mg/kg, po; assay type: ADME, organism-based, Canis lupus familiaris; design: dose 3 mg/kg, route oral; conditions: in vivo; method in brief: as §3
[18] = Volume of distribution at steady state in dog at 1 mg/kg, iv; assay type: ADME, organism-based, Canis lupus familiaris; design: dose 1 mg/kg, route intravenous; conditions: in vivo, read-out: Vdss; method in brief: as §3
[19] = AUC (0 to infinity) in dog at 3 mg/kg, po; assay type: ADME, organism-based, Canis lupus familiaris; design: dose 3 mg/kg, route oral, time infinity; conditions: plasma; method in brief: as §3
[20] = Half life in rat at 3 mg/kg, po; assay type: ADME, organism-based; design: dose 3 mg/kg, route oral; conditions: in vivo; method in brief: as §3
[21] = Oral bioavailability in rat at 3 mg/kg; assay type: ADME, organism-based; conditions: in vivo; method in brief: as §3
[22] = Plasma clearance in dog at 1 mg/kg, iv; assay type: ADME, organism-based, Canis lupus familiaris; design: dose 1 mg/kg, route intravenous; method in brief: as §3
[23] = AUC (0 to infinity) in rat at 3 mg/kg, po; assay type: ADME, organism-based; design: time infinity, dose 3 mg/kg, route oral; conditions: plasma; method in brief: as §3
[24] = Cmax in rat at 3 mg/kg, po; assay type: ADME, organism-based; design: dose 3 mg/kg, route oral; conditions: in vivo; method in brief: as §3
[25] = Plasma clearance in rat at 1 mg/kg, iv; assay type: ADME, organism-based; design: dose 1 mg/kg, route intravenous; method in brief: as §3
[26] = Volume of distribution at steady state in rat at 1 mg/kg, iv; assay type: ADME, organism-based; design: dose 1 mg/kg, route intravenous; conditions: in vivo, read-out: Vdss; method in brief: as §3
[27] = Metabolic stability in cryopreserved human hepatocytes after 30 mins; assay type: ADME, cell-based, Hepatocyte; conditions: read-out: Stability
[28] = biological target: Mu-type opioid receptor (Homo sapiens, UniProt P35372); test: Displacement of [3H]diprenorphin from human cloned mu opioid receptor expressed in CHO cells; assay type: cell-based
Chain of Mu-type opioid receptor (P35372 whole entry): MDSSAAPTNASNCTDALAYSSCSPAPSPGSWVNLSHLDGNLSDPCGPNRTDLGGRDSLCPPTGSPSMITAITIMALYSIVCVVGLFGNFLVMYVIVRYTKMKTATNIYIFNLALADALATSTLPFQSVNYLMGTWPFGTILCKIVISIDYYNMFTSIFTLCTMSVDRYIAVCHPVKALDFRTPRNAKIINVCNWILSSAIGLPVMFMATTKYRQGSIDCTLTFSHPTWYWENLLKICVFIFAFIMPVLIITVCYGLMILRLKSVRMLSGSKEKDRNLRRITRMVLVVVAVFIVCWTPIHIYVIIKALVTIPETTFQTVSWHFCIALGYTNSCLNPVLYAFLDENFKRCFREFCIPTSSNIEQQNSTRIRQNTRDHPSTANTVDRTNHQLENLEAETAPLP

[29] = biological target: Kappa-type opioid receptor (Homo sapiens, UniProt P41145); test: Displacement of [3H]U69593 from human cloned kappa opioid receptor expressed in CHO cells; assay type: cell-based
Chain of Kappa-type opioid receptor (P41145 whole entry): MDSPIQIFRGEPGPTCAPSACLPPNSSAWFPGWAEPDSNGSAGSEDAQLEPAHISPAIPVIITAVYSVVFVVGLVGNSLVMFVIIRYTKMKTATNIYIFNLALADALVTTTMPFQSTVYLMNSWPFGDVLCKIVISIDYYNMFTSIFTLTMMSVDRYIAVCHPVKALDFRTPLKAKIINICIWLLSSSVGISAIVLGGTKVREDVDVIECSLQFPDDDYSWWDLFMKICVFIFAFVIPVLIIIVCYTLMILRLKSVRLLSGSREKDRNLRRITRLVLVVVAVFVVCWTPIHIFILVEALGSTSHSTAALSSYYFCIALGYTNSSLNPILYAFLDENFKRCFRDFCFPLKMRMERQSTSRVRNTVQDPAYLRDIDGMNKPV

[30] = biological target: Delta-type opioid receptor (Homo sapiens, UniProt P41143); test: Displacement of [3H]naltrindole from human cloned delta opioid receptor expressed in CHO cells; assay type: cell-based
Chain of Delta-type opioid receptor (P41143 whole entry): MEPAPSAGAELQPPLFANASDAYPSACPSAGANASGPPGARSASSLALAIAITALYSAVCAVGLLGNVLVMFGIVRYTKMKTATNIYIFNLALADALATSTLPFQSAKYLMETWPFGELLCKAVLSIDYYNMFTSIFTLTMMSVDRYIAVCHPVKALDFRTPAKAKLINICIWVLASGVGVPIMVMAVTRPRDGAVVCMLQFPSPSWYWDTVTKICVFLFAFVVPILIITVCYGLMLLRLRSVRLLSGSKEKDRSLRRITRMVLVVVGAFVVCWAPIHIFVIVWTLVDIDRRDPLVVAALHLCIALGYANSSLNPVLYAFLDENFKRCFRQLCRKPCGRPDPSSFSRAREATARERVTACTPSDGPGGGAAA

[31] = biological target: Voltage-gated inwardly rectifying potassium channel KCNH2 (Homo sapiens, UniProt Q12809); test: Displacement of [35S]MK499 from human ERG expressed in HEK293 cells overexpressing Ikr channel protein; assay type: cell-based
Chain of Voltage-gated inwardly rectifying potassium channel KCNH2 (Q12809 whole entry): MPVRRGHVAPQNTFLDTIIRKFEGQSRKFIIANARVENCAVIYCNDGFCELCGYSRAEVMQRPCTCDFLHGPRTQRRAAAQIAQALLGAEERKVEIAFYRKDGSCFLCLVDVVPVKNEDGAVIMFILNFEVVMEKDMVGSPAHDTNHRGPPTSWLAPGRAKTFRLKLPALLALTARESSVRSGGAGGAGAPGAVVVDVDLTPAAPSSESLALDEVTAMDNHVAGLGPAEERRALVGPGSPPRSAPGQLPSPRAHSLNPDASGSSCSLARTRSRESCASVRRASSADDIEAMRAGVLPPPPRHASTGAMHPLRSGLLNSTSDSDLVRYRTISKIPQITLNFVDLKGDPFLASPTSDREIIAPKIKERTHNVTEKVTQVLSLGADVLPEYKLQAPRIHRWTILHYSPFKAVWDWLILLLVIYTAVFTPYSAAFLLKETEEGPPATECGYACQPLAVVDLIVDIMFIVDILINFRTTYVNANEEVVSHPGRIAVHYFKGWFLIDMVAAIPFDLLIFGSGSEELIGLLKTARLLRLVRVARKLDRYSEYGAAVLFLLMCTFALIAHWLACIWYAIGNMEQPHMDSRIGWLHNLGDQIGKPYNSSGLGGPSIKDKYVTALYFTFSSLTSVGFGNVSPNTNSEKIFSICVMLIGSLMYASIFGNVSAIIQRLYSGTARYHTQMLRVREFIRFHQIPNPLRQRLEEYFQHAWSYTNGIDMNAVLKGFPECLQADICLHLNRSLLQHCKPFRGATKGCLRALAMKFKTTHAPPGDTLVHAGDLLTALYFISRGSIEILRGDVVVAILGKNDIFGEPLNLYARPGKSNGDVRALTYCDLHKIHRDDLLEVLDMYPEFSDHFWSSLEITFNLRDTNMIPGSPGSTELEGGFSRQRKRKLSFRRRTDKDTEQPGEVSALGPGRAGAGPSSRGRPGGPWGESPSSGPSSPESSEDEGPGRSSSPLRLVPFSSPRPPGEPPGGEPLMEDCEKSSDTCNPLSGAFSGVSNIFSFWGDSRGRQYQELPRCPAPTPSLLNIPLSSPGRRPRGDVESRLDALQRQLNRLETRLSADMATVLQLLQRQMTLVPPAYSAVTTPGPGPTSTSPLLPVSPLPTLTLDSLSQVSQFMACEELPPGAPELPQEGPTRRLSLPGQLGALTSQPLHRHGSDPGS
Method in brief: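 Membranes from HEK 293 cells stably transfected with the hERG gene and expressing the I_Kr channel protein; [³⁵S]-radiolabeled MK499 displaced.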

[32] = Oral bioavailability in dog at 3 mg/kg; assay type: ADME, organism-based, Canis lupus familiaris; conditions: in vivo; method in brief: as §3
[33] = system: Mus musculus; test: Reversal of ORL1 agonist-induced locomotor activity in mouse at 3 mg/kg, po after 60 mins; assay type: functional
Method in brief: (§4)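 Mice dosed orally; ORL1 agonist then given to reduce locomotor activity, with activity monitored for 60 min. Result expressed as % reversal of the agonist-induced reduction in locomotor activity.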

[34] = system: Mus musculus; test: Reversal of ORL1 agonist-induced locomotor activity in mouse at 10 mg/kg, po after 60 mins; assay type: functional; method in brief: as §4
[35] = system: Mus musculus; test: Reversal of ORL1 agonist-induced locomotor activity in mouse at 30 mg/kg, po after 60 mins; assay type: functional; method in brief: as §4
[36] = system: Mus musculus; test: Reversal of ORL1 agonist-induced locomotor activity in po dosed mouse after 60 mins; assay type: functional, organism-based
Method in brief: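 Mice received oral doses of 3, 10 or 30 mg/kg against the locomotor-activity reduction produced by an ORL1 agonist, measured over 60 min. Results are expressed as % reversal of the agonist response.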

[37] = biological target: T1, Nociceptin receptor; test: Antagonist activity at ORL1 receptor by [35S]GTPgammaS binding assay; assay type: functional

T1 sequence (P41146 whole entry): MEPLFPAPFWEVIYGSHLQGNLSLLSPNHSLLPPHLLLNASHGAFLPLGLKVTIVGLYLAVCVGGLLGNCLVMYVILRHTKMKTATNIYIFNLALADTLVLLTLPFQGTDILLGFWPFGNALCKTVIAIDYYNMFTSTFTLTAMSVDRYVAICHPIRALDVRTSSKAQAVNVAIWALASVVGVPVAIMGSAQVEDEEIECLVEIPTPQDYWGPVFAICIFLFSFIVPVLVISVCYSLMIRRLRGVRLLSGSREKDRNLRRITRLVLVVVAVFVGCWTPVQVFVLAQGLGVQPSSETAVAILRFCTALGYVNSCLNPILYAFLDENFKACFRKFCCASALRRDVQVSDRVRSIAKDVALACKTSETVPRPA

## Cc1c(CN[C@H]2CC[C@@H](F)C2)nn(C)c1-c1cc(F)cc(C(F)(F)F)c1
[1]
  IC50: 210 nM

## Cc1c(CN[C@H]2CC[C@@H](F)C2)nn(CCS(C)(=O)=O)c1-c1cc(F)cc(F)c1
[1]
  IC50: 33 nM
[2]
  logD: < 1

## Cc1c(CN[C@H]2CC[C@@H](F)C2)nn(CCO)c1-c1cc(F)cc(F)c1
[1]
  IC50: 15 nM
[2]
  logD: 1.3

## Cc1c(CN[C@H]2CC[C@@H](F)C2)nn(CCC#N)c1-c1cc(F)cc(F)c1
[3]
  concentration: 16 nM
[4]
  concentration: 315 nM
[5]
  concentration: 1630 nM
[6]
  Drug uptake: 0.035 nmol/g
[7]
  Drug uptake: 0.516 nmol/g
[8]
  Drug uptake: 3.02 nmol/g
[9]
  Kp at 1 h: 3.42
[10]
  Kp at 1 h: 1.62
[11]
  Kp at 1 h: 1.84
[12]
  inhibition: 50%
[13]
  IC50: 3700 nM
[14]
  Activity: Non-toxic
[15]
  Cmax: 9700 nM
[16]
  Cmax: 2600 nM
[17]
  half-life: 2.8 h
[18]
  Vd: 3.5 L/kg
[19]
  AUC(0-inf): 1.3 µM·h
[20]
  half-life: 0.7 h
[21]
  bioavailability: 21%
[22]
  clearance: 37 mL/min/kg
[23]
  AUC(0-inf): 0.3 µM·h
[24]
  Cmax: 400 nM
[25]
  clearance: 83 mL/min/kg
[26]
  Vd: 5.2 L/kg
[27]
  remaining at 0.5 h: 77%
[2]
  logD: 1.5
[28]
  IC50: > 10000 nM
[29]
  IC50: 9800 nM
[30]
  IC50: > 10000 nM
[31]
  IC50: 9500 nM
[32]
  bioavailability: 62%
[33]
  Activity: 17%
[34]
  Activity: 81%
[35]
  Activity: 112%
[36]
  Activity: Dose-dependent effect

## COCc1c(CN[C@H]2CC[C@@H](F)C2)nn(C)c1-c1cc(F)cc(F)c1
[1]
  IC50: 1.4 nM
[37]
  IC50: 1 nM
[27]
  remaining at 0.5 h: 39%

## Cn1nc(CN[C@H]2CC[C@@H](F)C2)c(Cl)c1-c1cc(F)cc(F)c1
[1]
  IC50: 9.3 nM
[37]
  IC50: 2.5 nM
[27]
  remaining at 0.5 h: 40%

## CCn1nc(CN[C@H]2CC[C@@H](F)C2)c(C)c1-c1cnc(C)c(F)c1
[1]
  IC50: 2 nM
[37]
  IC50: 0.61 nM

## Cc1c(CN[C@H]2CC[C@@H](F)C2)nn(C)c1-c1cc(F)c(F)c(F)c1
[1]
  IC50: 15 nM
[37]
  IC50: 13 nM

## Cc1c(CN[C@H]2CC[C@@H](F)C2)nn(C)c1-c1cc(F)cc(Cl)c1
[1]
  IC50: 17 nM

## Cc1ncc(-c2c(C)c(CN[C@H]3CC[C@@H](F)C3)nn2C)cc1F
[1]
  IC50: 4.3 nM
[37]
  IC50: 2.2 nM
[27]
  remaining at 0.5 h: 25%

## Cc1c(CN[C@H]2CC[C@@H](F)C2)nn(C)c1-c1cc(F)cc(F)c1
[1]
  IC50: 3.1 nM
[37]
  IC50: 2.5 nM
[27]
  remaining at 0.5 h: 56%
[2]
  logD: 1.9

## Cc1c(CN[C@H]2CC[C@@H](F)C2)nn(C)c1-c1ccc(F)c(F)c1
[1]
  IC50: 6.4 nM
[37]
  IC50: 6.5 nM

## Cc1ncc(-c2[nH]nc(CN[C@H]3CC[C@@H](F)C3)c2C)cc1F
[1]
  IC50: 9.9 nM
[37]
  IC50: 7.8 nM
[27]
  remaining at 0.5 h: 21%

## CC(=O)Cn1nc(CN[C@H]2CC[C@@H](F)C2)c(C)c1-c1cc(F)cc(F)c1
[1]
  IC50: 12 nM
[2]
  logD: 1.4

## Cc1ncc(-c2c(C)c(CN[C@H]3CC[C@@H](F)C3)nn2-c2ncccc2Cl)cc1F
[21]
  bioavailability: 3.2%
[27]
  remaining at 0.5 h: 39%
